Measurements: ChEMBL document CHEMBL3407426, “Synthesis and biological evaluations of novel endomorphin analogues containing α-hydroxy-β-phenylalanine (AHPBA) displaying mixed μ/δ opioid receptor agonist and δ opioid receptor antagonist activities” (Eur J Med Chem, 2015)
pEC50, pKi: −log10 of the molar value. Active and inactive are the calls of the source. Where a SMILES comes first, the peptide text is derived from it. [ ]: non-standard residue; d: D form. ξ: configuration not given here. Dmt = Cc1cc(O)cc(C)c1C[C@H](N)C(=O)O; ξTiq(1-COOH) = O=C(O)C1NCCc2ccccc21; β3hF = N[C@H](CC(=O)O)Cc1ccccc1

Columns and labels:
[1] = biological target: Delta-type opioid receptor (Rattus norvegicus, UniProt P33533); experiment: Displacement of [3H]DPDPE from rat cortex delta opioid receptor after 2.5 hrs by liquid scintillation counting analysis
[2] = Half life in rat brain homogenate at 10 uM; assay type: ADME, tissue-based
Summary of the method: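 Peptide at a final 10 µM in rat brain homogenate (protein 21.2 mg/mL), incubated at 37 °C. Aliquots quenched in acetonitrile with internal standard in triplicate, centrifuged, and analysed by LC-MS/MS in MRM mode. Half-life from pseudo-first-order loss of the analyte/internal-standard ratio; mean of at least three experiments ± SEM.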

[3] = Selectivity ratio of Ki for guinea pig cortex/cerebella kappa opioid receptor to Ki for rat cortex delta opioid receptor
Summary of the method: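 Ki ratio (KOR/DOR), from Ki values that are means of two experiments. KOR: guinea pig cortex and cerebellum membranes in 50 mM Tris pH 7.4 with 10 mM MgCl2; 2 nM [3H]U69,593; 2 h at 25 °C; unlabeled U50,488 defines the curve and nonspecific binding. Filtration on GF/B.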

Rattus norvegicus = species on record: Rattus norvegicus; experiment: Selectivity ratio of Ki for rat cortex mu opioid receptor to Ki for rat cortex delta opioid receptor
Summary of the method: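 Ki ratio (MOR/DOR), from Ki values that are means of two experiments. MOR: rat cortex homogenized in 50 mM Tris pH 7.4, spun, preincubated 30 min at 37 °C, spun again, then resuspended with bovine serum; displacement of [3H]DAMGO. DOR: 2 nM [3H]DPDPE; 2.5 h at 25 °C; unlabeled DPDPE as competitor. Filtration on GF/B.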

Mu-type opioid receptor = Mu-type opioid receptor (Rattus norvegicus, UniProt P33535); experiment: Displacement of [3H]DAMGO from rat cortex mu opioid receptor after 30 mins by liquid scintillation counting analysis
Summary of the method: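 Rat cortex membranes prepared in 50 mM Tris pH 7.4, spun 16,500 rpm for 10 min, and incubated 30 min at 37 °C. Competition against [³H]DAMGO. Assay ended by filtration on BSA-soaked GF/B filters. Ki values are means of two experiments.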

[4] = biological target: T1, Delta-type opioid receptor (Homo sapiens, UniProt P41143); experiment: Agonist activity at delta opioid receptor (unknown origin) expressed in CHO cells assessed as change in cell morphology at 3.3 uM measured over 30 mins by label free binding assay relative to DPDPE; assay type: cell-based
Summary of the method: (§1)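 Label-free biosensor (BIND) measuring cell spreading as increase in peak wavelength value. MOR in HEK293 cells, DOR in CHO cells, seeded 2 × 10⁴/well on fibronectin/collagen/albumin-coated plates and incubated overnight. Assay buffer was HBSS with 0.5–1% DMSO, equilibrated 30 min at room temperature before a baseline read. Compound added to a final 3.3 µM and read over 30 min. Response given as % of DAMGO 300 nM (MOR, n = 2) or DPDPE 10 nM (DOR, n = 4).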

[5] = biological target: Mu-type opioid receptor (Homo sapiens) (UniProt P35372); experiment: Agonist activity at mu opioid receptor (unknown origin) expressed in HEK293 cells assessed as change in cell morphology at 3.3 uM measured over 30 mins by label free binding assay relative to DAMGO; assay type: cell-based; summary of the method: as §1
Mus musculus [6] = experiment: Antinociceptive activity in icv dosed C57BL/6J mouse assessed as latency to withdrawal tail administered first dose for 8 hrs followed by second dose measured after 30 mins by 55 degC warm-water tail withdrawal assay; assay type: functional
Summary of the method: (§2)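 Acute tolerance in the mouse 55 °C warm-water tail-withdrawal test, 15 s cut-off. First i.c.v. dose at time 0 (morphine 3 nmol or test peptide 2 nmol), then a second i.c.v. dose of 0.1–100 nmol 8 h later. Latency read 30 min after the second dose for morphine and 20 min for the peptide. n = 8 mice per point; ED₅₀ with 95% CI by nonlinear regression.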

Mus musculus [7] = experiment: Antinociceptive activity in icv dosed C57BL/6J mouse assessed as latency to withdrawal tail after 30 mins by 55 degC warm-water tail withdrawal assay; assay type: functional
Summary of the method: (§3)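 Mouse 55 °C warm-water tail-withdrawal test with a baseline latency taken before dosing and a 15 s cut-off. Single i.c.v. injection of 5 µL into the lateral ventricle under light isoflurane. Latency measured at 10-min intervals, with dose–response values taken at peak: 20 min for peptides, 30 min for morphine. Mean % antinociception from 8 mice; ED₅₀ with 95% CI.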

[8] = biological target: T1, Delta-type opioid receptor; experiment: Agonist activity at delta opioid receptor (unknown origin) expressed in CHO cells assessed as inhibition of forskolin-induced cAMP production at 500 nM after 30 mins by europium cryptate/d2 dye-based FRET analysis relative to DPDPE; assay type: functional, cell-based
Summary of the method: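 DOR-expressing CHO cells, 20,000/well, exposed to test compound at 500 nM with 4 µM forskolin in PBS containing 1 mM IBMX for 30 min at room temperature. Cells then lysed with Europium cryptate and d2 acceptor reagents for 1 h, and cAMP read by FRET. Expressed as % of the 500 nM DPDPE response, n = 4.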

Mus musculus [9] = experiment: Antinociceptive activity in kappa opioid receptor knock out mouse assessed as latency to withdrawal tail at 100 nmol, icv after 30 mins by 55 degC warm-water tail withdrawal assay; assay type: functional, organism-based
Summary of the method: (§4)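 Tail-withdrawal test at 55 °C, read 30 min after i.c.v. dosing (100 or 30 nmol), in MOR KO or KOR KO mice. Wild-type C57BL/6J mice were instead pretreated with naltrindole 20 mg/kg, route given as i.p. in the methods and s.c. in the legend, 20 min before dosing. n = 8 mice; one-way ANOVA with Tukey's test.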

Mus musculus [10] = experiment: Toxicity in C57BL/6J mouse assessed as impairment of locomotor co-ordination at 100 nmol, icv administered 15 mins prior to assessment in accelerated speed trials measured over 60 mins by rotorod test; assay type: organism-based; conditions: in vivo, icv_or_intrathecal, 1 h
Summary of the method: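 Rotorod test after seven habituation trials, the last used as baseline. Mice given vehicle (50% DMSO) or 100 nmol i.c.v. Latency to fall recorded over 60 min and expressed as % change from baseline per 10 min. 8–18 mice; two-way ANOVA.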

Mus musculus [11] = experiment: Antinociceptive activity in mu opioid receptor knock out mouse assessed as latency to withdrawal tail at 100 nmol, icv after 30 mins by 55 degC warm-water tail withdrawal assay; assay type: functional, organism-based; summary of the method: as §4
Mus musculus [12] = experiment: Antinociceptive activity in icv dosed C57BL/6J mouse assessed as latency to withdrawal tail after 20 mins by 55 degC warm-water tail withdrawal assay; assay type: functional; summary of the method: as §3
Mus musculus [13] = experiment: Antinociceptive activity in wild type C57BL/6J mouse assessed as latency to withdrawal tail at 100 nmol, icv treated with delta opioid receptor anatgonist naltrindole for 20 mins prior to compound treatment measured after 30 mins by 55 degC warm-water tail withdrawal assay; assay type: functional, organism-based; summary of the method: as §4
Mus musculus [14] = experiment: Antinociceptive activity in mu opioid receptor knock out mouse assessed as latency to withdrawal tail at 30 nmol, icv after 30 mins by 55 degC warm-water tail withdrawal assay; assay type: functional, organism-based; summary of the method: as §4
Mus musculus [15] = experiment: Antinociceptive activity in C57BL/6J mouse assessed as latency to withdrawal tail at 100 nmol, icv measured up to 80 mins by 55 degC warm-water tail withdrawal assay; assay type: functional, organism-based; summary of the method: as §3
Mus musculus [16] = experiment: Antinociceptive activity in icv dosed C57BL/6J mouse assessed as latency to withdrawal tail administered first dose for 8 hrs followed by second dose measured after 20 mins by 55 degC warm-water tail withdrawal assay; assay type: functional; summary of the method: as §2
Mus musculus [17] = experiment: Inhibition of kappa opioid receptor agonist U50,488-induced antinociceptive activity in C57BL/6J mouse assessed as latency to withdrawal tail at 30 nmol, icv administered 90 mins prior to U50,488 treatment measured after 40 mins by 55 degC warm-water tail withdrawal assay; assay type: functional, organism-based
Summary of the method: (§5)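 C57BL/6J mice given 30 nmol i.c.v. 90 min before morphine 10 mg/kg i.p., U50,488 10 mg/kg i.p., or SNC-80 100 nmol i.c.v. Tail-withdrawal at 55 °C measured 40 min after the agonist. n = 8 mice; Student's t-test.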

[18] = biological target: T1, Delta-type opioid receptor; experiment: Agonist activity at delta opioid receptor (unknown origin) expressed in CHO cells assessed as change in cell morphology measured over 30 mins by label free binding assay; assay type: cell-based
Summary of the method: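 DOR-expressing CHO cells on coated plates in a label-free BIND biosensor, with the increase in peak wavelength value read over 30 min after compound addition. HBSS buffer with 0.5–1% DMSO, baseline read first. Points are means of two separate assays.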

Mus musculus [19] = experiment: Antinociceptive activity in kappa opioid receptor knock out mouse assessed as latency to withdrawal tail at 30 nmol, icv after 30 mins by 55 degC warm-water tail withdrawal assay; assay type: functional, organism-based; summary of the method: as §4
Mus musculus [20] = experiment: Inhibition of delta opioid receptor agonist SNC-80-induced antinociceptive activity in C57BL/6J mouse assessed as latency to withdrawal tail at 30 nmol, icv administered 90 mins prior to SNC-80 treatment measured after 40 mins by 55 degC warm-water tail withdrawal assay; assay type: functional, organism-based; summary of the method: as §5
Mus musculus [21] = experiment: Inhibition of mu opioid receptor agonist morphine-induced antinociceptive activity in C57BL/6J mouse assessed as latency to withdrawal tail at 30 nmol, icv administered 90 mins prior to morphine treatment measured after 40 mins by 55 degC warm-water tail withdrawal assay; assay type: functional, organism-based; summary of the method: as §5
Mus musculus [22] = experiment: Antinociceptive activity in wild type C57BL/6J mouse assessed as latency to withdrawal tail at 30 nmol, icv treated with delta opioid receptor anatgonist naltrindole for 20 mins prior to compound addition measured after 30 mins by 55 degC warm-water tail withdrawal assay; assay type: functional, organism-based; summary of the method: as §4

Sequence of Delta-type opioid receptor (Rattus norvegicus, UniProt P33533) (P33533 whole entry): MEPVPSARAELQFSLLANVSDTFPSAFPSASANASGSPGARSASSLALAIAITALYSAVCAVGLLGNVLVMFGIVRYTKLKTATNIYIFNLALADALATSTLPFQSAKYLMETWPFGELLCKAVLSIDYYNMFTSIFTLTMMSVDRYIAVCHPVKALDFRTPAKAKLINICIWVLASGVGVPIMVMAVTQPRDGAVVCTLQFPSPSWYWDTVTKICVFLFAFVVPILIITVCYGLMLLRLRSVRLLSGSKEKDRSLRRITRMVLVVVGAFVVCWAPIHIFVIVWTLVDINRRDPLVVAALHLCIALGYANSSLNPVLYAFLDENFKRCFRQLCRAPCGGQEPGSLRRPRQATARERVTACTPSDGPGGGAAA
Sequence of Mu-type opioid receptor (P33535 whole entry): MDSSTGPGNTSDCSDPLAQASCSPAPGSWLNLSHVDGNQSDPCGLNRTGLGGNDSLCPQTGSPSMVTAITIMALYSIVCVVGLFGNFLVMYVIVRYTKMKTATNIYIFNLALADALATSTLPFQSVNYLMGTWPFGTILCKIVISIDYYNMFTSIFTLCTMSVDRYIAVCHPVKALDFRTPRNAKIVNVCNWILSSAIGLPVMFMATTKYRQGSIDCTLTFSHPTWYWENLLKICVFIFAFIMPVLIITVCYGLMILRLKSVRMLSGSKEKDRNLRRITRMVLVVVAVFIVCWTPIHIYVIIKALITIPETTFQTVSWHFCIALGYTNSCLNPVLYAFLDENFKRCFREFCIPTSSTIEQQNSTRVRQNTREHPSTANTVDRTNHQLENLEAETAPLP
Sequence of Mu-type opioid receptor (Homo sapiens) (P35372 whole entry): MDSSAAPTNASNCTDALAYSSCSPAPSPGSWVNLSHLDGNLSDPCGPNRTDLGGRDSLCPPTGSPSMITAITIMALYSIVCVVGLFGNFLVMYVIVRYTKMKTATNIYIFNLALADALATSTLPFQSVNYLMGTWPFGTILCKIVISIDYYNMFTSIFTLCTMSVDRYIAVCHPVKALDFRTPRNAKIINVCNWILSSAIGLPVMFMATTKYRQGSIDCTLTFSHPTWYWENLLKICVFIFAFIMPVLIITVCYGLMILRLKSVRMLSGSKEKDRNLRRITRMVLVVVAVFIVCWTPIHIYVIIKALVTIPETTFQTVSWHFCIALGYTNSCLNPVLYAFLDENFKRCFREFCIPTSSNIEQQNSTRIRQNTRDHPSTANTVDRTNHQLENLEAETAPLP
T1 sequence (P41143 whole entry): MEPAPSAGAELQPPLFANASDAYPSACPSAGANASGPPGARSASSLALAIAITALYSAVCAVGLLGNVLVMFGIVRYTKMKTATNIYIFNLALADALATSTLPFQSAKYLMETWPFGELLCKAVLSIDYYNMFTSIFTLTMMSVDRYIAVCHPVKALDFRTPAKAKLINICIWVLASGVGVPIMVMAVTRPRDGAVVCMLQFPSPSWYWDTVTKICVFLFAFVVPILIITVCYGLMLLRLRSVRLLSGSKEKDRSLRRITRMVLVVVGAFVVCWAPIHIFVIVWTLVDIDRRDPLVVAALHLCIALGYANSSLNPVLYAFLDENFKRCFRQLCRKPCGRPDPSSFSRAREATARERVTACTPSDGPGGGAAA

| Structure (SMILES) | pKi [1] | half-life at 10 µM [2] [min] | pKi (Mu-type opioid receptor) | Activity [4] [%] | Activity [5] [%] | inhibition [8] [%] | further results |
| --- | --- | --- | --- | --- | --- | --- | --- |
| Cc1cc(O)cc(C)c1C[C@H](N)C(=O)N1CCc2ccccc2C1C(=O)N[C@@H](Cc1ccccc1)C(=O)N[C@H](CC(N)=O)Cc1ccccc1 (stereo partly drawn) (H-[Dmt][ξTiq(1-COOH)]F[β3hF]-NH2) | 9.00 | 28.9 | 7.82 | – | – | – | Ratio Ki [3]: 30; Ratio Ki (Rattus norvegicus): 15 |
| NC(=O)[C@H](Cc1ccccc1)NC(=O)[C@H](Cc1c[nH]c2ccccc12)NC(=O)[C@@H]1CCCN1C(=O)[C@@H](N)Cc1ccc(O)cc1 | – | – | – | 49 | – | – | – |
| Cc1cc(O)cc(C)c1C[C@H](N)C(=O)N1CCc2ccccc2C1C(=O)N[C@@H](Cc1ccccc1)C(=O)N[C@@H](Cc1ccccc1)[C@@H](O)C(N)=O (stereo partly drawn) | 9.30 | 82.6 | 7.82 | 22 | 52 | – | – |
| Cc1cc(O)cc(C)c1C[C@H](N)C(=O)N1CCc2ccccc2C1C(=O)N[C@H](CC(=O)N[C@@H](Cc1ccccc1)C(N)=O)Cc1ccccc1 (stereo partly drawn) (H-[Dmt][ξTiq(1-COOH)][β3hF]F-NH2) | 9.00 | > 120 | 8.22 | – | – | – | Ratio Ki (Rattus norvegicus): 6 |
| CN1CC[C@]23c4c5ccc(O)c4O[C@H]2[C@@H](O)C=C[C@H]3[C@H]1C5 [MORPHINE] | – | – | – | – | – | – | ED50 (Mus musculus [6]): 22.5 nmol; Activity (Mus musculus [7]): Dose-dependent effect; ED50 (Mus musculus [7]): 2.35 nmol |
| Cc1cc(O)cc(C)c1C[C@H](N)C(=O)N1CCc2ccccc2C1C(=O)N[C@@H](Cc1c[nH]c2ccccc12)C(=O)N[C@@H](Cc1ccccc1)C(N)=O (stereo partly drawn) (H-[Dmt][ξTiq(1-COOH)]WF-NH2) | 8.70 | 32.2 | 8.30 | 26 | 43 | 87 | – |
| NC(=O)[C@H](Cc1ccccc1)NC(=O)[C@H](Cc1ccccc1)NC(=O)[C@@H]1CCCN1C(=O)[C@@H](N)Cc1ccc(O)cc1 [ENDOMORPHIN 2] | – | 0.75 | – | 52 | 98 | – | – |
| Cc1cc(O)cc(C)c1C[C@H](N)C(=O)N1CCc2ccccc2C1C(=O)N[C@@H](Cc1ccccc1)C(=O)N[C@@H](Cc1ccccc1)C(N)=O (stereo partly drawn) (H-[Dmt][ξTiq(1-COOH)]FF-NH2) | 8.70 | 6.11 | 8.30 | 46 | 61 | 73 | Activity (Mus musculus [9]): inactive; Activity (Mus musculus [10]): Toxic; Activity (Mus musculus [11]): inactive; Activity (Mus musculus [12]): Dose-dependent effect; ED50 (Mus musculus [12]): 21.7 nmol; Activity (Mus musculus [13]): inactive |
| Cc1cc(O)cc(C)c1C[C@H](N)C(=O)N1CCc2ccccc2C1C(=O)N[C@@H](Cc1ccccc1)[C@@H](O)C(=O)N[C@@H](Cc1ccccc1)C(N)=O (stereo partly drawn) | 9.15 | > 120 | 8.10 | 30 | 42 | 66 | Activity (Mus musculus [14]): inactive; Activity (Mus musculus [15]): Active; ED50 (Mus musculus [16]): 0.86 nmol; Activity (Mus musculus [10]): Non-toxic; inhibition (Mus musculus [17]): inactive; Activity (Mus musculus [12]): Dose-dependent effect; ED50 (Mus musculus [12]): 1.98 nmol; pEC50 [18]: 7.64; Activity (Mus musculus [19]): inactive; inhibition (Mus musculus [20]): Active; inhibition (Mus musculus [21]): inactive; Activity (Mus musculus [22]): inactive |
| Cc1cc(O)cc(C)c1C[C@H](N)C(=O)N1CCc2ccccc2C1C(=O)N[C@@H](Cc1c[nH]c2ccccc12)C(=O)N[C@@H](Cc1ccccc1)[C@H](O)C(N)=O (stereo partly drawn) | 9.10 | > 120 | 8.52 | 45 | 50 | 104 | – |
| Cc1cc(O)cc(C)c1C[C@H](N)C(=O)N1CCc2ccccc2C1C(=O)N[C@@H](Cc1ccccc1)C(=O)N[C@@H](Cc1ccccc1)[C@H](O)C(N)=O (stereo partly drawn) | 9.00 | 49 | 7.92 | 82 | 51 | – | – |
